Measurements as given in PMC7346273 (ACS Omega, 2020).

Molecular target: Aβ40 (Homo sapiens, UniProt P05067)
Assay: Aβ40 aggregation inhibition and fibril destabilization
Type: biochemical
Settings: synthetic peptides
How it was run: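 Aβ40 was pre-treated in HFIP (1.0 mg/mL), lyophilized, stored at −20 °C, redissolved in DMSO to 5 mM and sonicated 10 min. It was diluted into PBS pH 7.5 with 0.2% SDS (100 μM final) and incubated at 37 °C for 7 days, with test compound added before incubation or to preformed aggregates. Samples were imaged by acoustic AC-mode AFM. ThT was read immediately (Aβ40 5 μM, ThT 20 μM; ex 450 nm, em 480–600 nm) with the no-Aβ40 background subtracted; mean ± SD, three independent experiments.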

Aβ40, sequence (P05067 672-711 limits assumed): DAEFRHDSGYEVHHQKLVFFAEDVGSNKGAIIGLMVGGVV

KAISFSK [Peptide P1]
ThT fluorescence of treated Aβ40 compared to control (Aβ40/peptide = 10:1, 7 days, ThT 20 μM, Aβ40 5 μM): even higher ThT fluorescence
effect on Aβ40 aggregation (AFM) (Aβ40/peptide = 10:1, PBS pH 7.5 with 0.2% SDS, 37 °C, 7 days): aggravated the aggregation tendency
